Assay results: ChEMBL document CHEMBL3227952, “Potential organ- or tumor-imaging agents. 18. Radioiodinated diamines and bisquaternaries” (J Med Chem, 1979)

Legend:
Conditions in all cases: in vivo
Adrenal [1] = experiment: Drug uptake in Sprague-Dawley rat adrenal at 6.3 uCi, iv after 0.5 hrs by liquid scintillation counting; assay type: ADME, organism-based, Adrenal gland
Procedure, shortened: (§1)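 Adult male Sprague-Dawley rats (200–420 g) got ¹⁴C-labelled bisquaternary (20.9 µCi/mg) in saline, 0.1 mL, by tail vein under ether anesthesia. Five rats per time point were exsanguinated under ether. Organs were excised, rinsed, blotted and weighed. Duplicate samples underwent liquid scintillation counting, with quench corrected by the external standard-channels ratio. Results are % administered dose/g, mean ± SEM.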

Brain [2] = experiment: Drug uptake in Sprague-Dawley rat brain at 6.3 uCi, iv after 0.5 hrs by liquid scintillation counting; assay type: ADME, organism-based; procedure, shortened: as §1
[3] = Drug uptake in Sprague-Dawley rat diaphragm at 6.3 uCi, iv after 0.5 hrs by liquid scintillation counting; assay type: ADME, organism-based; procedure, shortened: as §1
Heart [4] = experiment: Drug uptake in Sprague-Dawley rat heart at 6.3 uCi, iv after 0.5 hrs by liquid scintillation counting; assay type: ADME, organism-based; procedure, shortened: as §1
[5] = Drug uptake in Sprague-Dawley rat intervertebral disk at 6.3 uCi, iv after 0.5 hrs by liquid scintillation counting; assay type: ADME, organism-based; procedure, shortened: as §1
Kidney [6] = experiment: Drug uptake in Sprague-Dawley rat kidney at 6.3 uCi, iv after 0.5 hrs by liquid scintillation counting; assay type: ADME, organism-based; procedure, shortened: as §1
Liver [7] = experiment: Drug uptake in Sprague-Dawley rat liver at 6.3 uCi, iv after 0.5 hrs by liquid scintillation counting; assay type: ADME, organism-based; procedure, shortened: as §1
Lung [8] = experiment: Drug uptake in Sprague-Dawley rat lung at 6.3 uCi, iv after 0.5 hrs by liquid scintillation counting; assay type: ADME, organism-based; procedure, shortened: as §1
[9] = Drug uptake in Sprague-Dawley rat meninges at 6.3 uCi, iv after 0.5 hrs by liquid scintillation counting; assay type: ADME, organism-based; procedure, shortened: as §1
Pancreas [10] = experiment: Drug uptake in Sprague-Dawley rat pancreas at 6.3 uCi, iv after 0.5 hrs by liquid scintillation counting; assay type: ADME, organism-based; procedure, shortened: as §1
Spleen [11] = experiment: Drug uptake in Sprague-Dawley rat spleen at 6.3 uCi, iv after 0.5 hrs by liquid scintillation counting; assay type: ADME, organism-based
Procedure, shortened: (§2)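 [¹⁴C]Hexamethonium diiodide in saline (15 mg/5.0 mL), 20.9 μCi/mg, 0.1 mL injected into the tail vein of ether-anesthetized adult male Sprague-Dawley rats (200–420 g). At 0.5 or 2 h rats were exsanguinated under ether and organs excised, rinsed, blotted and weighed. Duplicate samples were counted by liquid scintillation, with quench corrected by external standard-channels ratio. Results are % administered dose/g, mean ± SEM, five rats.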

Testes [12] = experiment: Drug uptake in Sprague-Dawley rat testes at 6.3 uCi, iv after 0.5 hrs by liquid scintillation counting; assay type: ADME, organism-based, Testis; procedure, shortened: as §2
Thyroid gland [13] = experiment: Drug uptake in Sprague-Dawley rat thyroid at 6.3 uCi, iv after 0.5 hrs by liquid scintillation counting; assay type: ADME, organism-based; procedure, shortened: as §2
[14] = Drug uptake in Sprague-Dawley rat trachea at 6.3 uCi, iv after 0.5 hrs by liquid scintillation counting; assay type: ADME, organism-based; procedure, shortened: as §2
Blood [15] = experiment: Drug uptake in Sprague-Dawley rat blood at 6.3 uCi, iv after 0.5 hrs by liquid scintillation counting; assay type: ADME, organism-based; procedure, shortened: as §1
Adrenal [16] = experiment: Drug uptake in Sprague-Dawley rat adrenal at 6.3 uCi, iv after 2 hrs by liquid scintillation counting; assay type: ADME, organism-based, Adrenal gland; procedure, shortened: as §1
Brain [17] = experiment: Drug uptake in Sprague-Dawley rat brain at 6.3 uCi, iv after 2 hrs by liquid scintillation counting; assay type: ADME, organism-based; procedure, shortened: as §1
[18] = Drug uptake in Sprague-Dawley rat diaphragm at 6.3 uCi, iv after 2 hrs by liquid scintillation counting; assay type: ADME, organism-based; procedure, shortened: as §1
Heart [19] = experiment: Drug uptake in Sprague-Dawley rat heart at 6.3 uCi, iv after 2 hrs by liquid scintillation counting; assay type: ADME, organism-based; procedure, shortened: as §1
[20] = Drug uptake in Sprague-Dawley rat intervertebral disk at 6.3 uCi, iv after 2 hrs by liquid scintillation counting; assay type: ADME, organism-based; procedure, shortened: as §1
Kidney [21] = experiment: Drug uptake in Sprague-Dawley rat kidney at 6.3 uCi, iv after 2 hrs by liquid scintillation counting; assay type: ADME, organism-based; procedure, shortened: as §1
Liver [22] = experiment: Drug uptake in Sprague-Dawley rat liver at 6.3 uCi, iv after 2 hrs by liquid scintillation counting; assay type: ADME, organism-based; procedure, shortened: as §1
Lung [23] = experiment: Drug uptake in Sprague-Dawley rat lung at 6.3 uCi, iv after 2 hrs by liquid scintillation counting; assay type: ADME, organism-based; procedure, shortened: as §1
[24] = Drug uptake in Sprague-Dawley rat meninges at 6.3 uCi, iv after 2 hrs by liquid scintillation counting; assay type: ADME, organism-based; procedure, shortened: as §1
Pancreas [25] = experiment: Drug uptake in Sprague-Dawley rat pancreas at 6.3 uCi, iv after 2 hrs by liquid scintillation counting; assay type: ADME, organism-based; procedure, shortened: as §1
Spleen [26] = experiment: Drug uptake in Sprague-Dawley rat spleen at 6.3 uCi, iv after 2 hrs by liquid scintillation counting; assay type: ADME, organism-based; procedure, shortened: as §2
Testes [27] = experiment: Drug uptake in Sprague-Dawley rat testes at 6.3 uCi, iv after 2 hrs by liquid scintillation counting; assay type: ADME, organism-based, Testis; procedure, shortened: as §2
Thyroid gland [28] = experiment: Drug uptake in Sprague-Dawley rat thyroid at 6.3 uCi, iv after 2 hrs by liquid scintillation counting; assay type: ADME, organism-based; procedure, shortened: as §2
[29] = Drug uptake in Sprague-Dawley rat trachea at 6.3 uCi, iv after 2 hrs by liquid scintillation counting; assay type: ADME, organism-based; procedure, shortened: as §2
Blood [30] = experiment: Drug uptake in Sprague-Dawley rat blood at 6.3 uCi, iv after 2 hrs by liquid scintillation counting; assay type: ADME, organism-based; procedure, shortened: as §1

C[N+](C)([14CH3])CCCCCC[N+](C)(C)[14CH3].[I-].[I-]
Drug uptake (Adrenal [1]): 0.104 % ID/g | Drug uptake (Brain [2]): 0.018 % ID/g | Drug uptake [3]: 0.094 % ID/g | Drug uptake (Heart [4]): 0.145 % ID/g | Drug uptake [5]: 1.094 % ID/g | Drug uptake (Kidney [6]): 2.616 % ID/g | Drug uptake (Liver [7]): 0.112 % ID/g | Drug uptake (Lung [8]): 0.377 % ID/g | Drug uptake [9]: 0.301 % ID/g | Drug uptake (Pancreas [10]): 0.079 % ID/g | Drug uptake (Spleen [11]): 0.123 % ID/g | Drug uptake (Testes [12]): 0.097 % ID/g | Drug uptake (Thyroid gland [13]): 0.206 % ID/g | Drug uptake [14]: 1.35 % ID/g | Drug uptake (Blood [15]): 0.31 % ID/g | Drug uptake (Adrenal [16]): 0.043 % ID/g | Drug uptake (Brain [17]): 0.018 % ID/g | Drug uptake [18]: 0.014 % ID/g | Drug uptake (Heart [19]): 0.018 % ID/g | Drug uptake [20]: 0.144 % ID/g | Drug uptake (Kidney [21]): 1.384 % ID/g | Drug uptake (Liver [22]): 0.049 % ID/g | Drug uptake (Lung [23]): 0.137 % ID/g | Drug uptake [24]: 0.413 % ID/g | Drug uptake (Pancreas [25]): 0.016 % ID/g | Drug uptake (Spleen [26]): 0.051 % ID/g | Drug uptake (Testes [27]): 0.022 % ID/g | Drug uptake (Thyroid gland [28]): 0.047 % ID/g | Drug uptake [29]: 0.127 % ID/g | Drug uptake (Blood [30]): 0.02 % ID/g
